This is one part of a sample in which hits are shown more often than they occur.
A1 apoptosis 2: A1 inhibitors via caspase activation, primary screen, cell-based, luminescence, HTS, two replicates. MEF A1-2A-BIM cells, caspase-Glo luminescence, 3 h; percent of clofoctol response, DMSO zero. caspase activation, % (test concentration not listed). 24,000 tested, under 10 active. AID 2465, 2010; in the data active means caspase activation above about 5.9%
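system = A1-2A-BIM-expressing MEF cells | quantity = 2500 MEF cells/well | dosing = 50 nL compound per well, pinned | schedule = overnight cell settling, then 3 h compound exposure, 37 °C | signal = luminescence from DEVD-luciferin Caspase-Glo reagent, 1:1 in 50 mM HEPES, 1 h RT | read-out = Caspase-3/7 activation, seen as rise in luminescence signal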
INS-1E rescue: protection of INS-1E cells from cytokine death, primary screen, ATP luminescence, single point | hit rate 0.1% among 20,000 | INS-1E cytokine-induced death, 48 h; normalised: neutral wells 0, positive control 100 | protection from cytokine-induced ATP loss, % at 10 µM;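 active means mean replicate protection from cytokine-induced ATP loss at least 50% and at least 75% of replicates each reaching 50%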
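Assay system – rat INS-1E insulinoma cell line · Quantity – 8000 cells per well · Buffer or medium – RPMI without phenol red, 5% FBS · Schedule – 48 h co-treatment, 10 min post-lysis read · Technique – luminescent ATP assay (CellTiter-Glo)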
T cruzi intra: inhibitors of intracellular Trypanosoma cruzi, primary screen, cell-based, plate reader, single point, set 2. intracellular Trypanosoma cruzi in host cells. activity score (inhibition), % at 5.01 µM. hit rate 4.9% among 22,000. AID 651903, 2012; in the data active means activity score above about 55%;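 further: parasites and compound incubated about four days before reading; 0% = median of neutral control wells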
Numbers without * were called inactive.

COc1ccc(CN(C)C[C@@H]2Oc3c(NC(=O)Nc4ccc(C(F)(F)F)cc4)cccc3C(=O)N([C@@H](C)CO)C[C@H]2C)cc1 was read as A1 apoptosis 2 0, INS-1E rescue -95 and T cruzi intra 67*.
Screening C[C@@H]1CN([C@H](C)CO)C(=O)c2cccc(NC(=O)NC3CCCCC3)c2O[C@@H]1CN(C)Cc1ccc(C(=O)Nc2ccccc2N)cc1 returned A1 apoptosis 2 1, INS-1E rescue 17 and T cruzi intra 67*.
For C[C@H](CO)N1C[C@H](C)[C@H](CN(C)Cc2ccc(Oc3ccccc3)cc2)Oc2c(NC(=O)c3nc4ccccc4s3)cccc2C1=O the results were A1 apoptosis 2 0, INS-1E rescue -31 and T cruzi intra 59*.
For C[C@H]1CN([C@@H](C)CO)C(=O)c2cc(N(C)C)ccc2O[C@H]1CN(C)Cc1ccc(-c2ccccc2)cc1 the results were INS-1E rescue -2 and T cruzi intra 35.
Screening C[C@@H]1CN([C@@H](C)CO)C(=O)Cc2cc(NC(=O)Nc3cccc4ccccc34)ccc2O[C@@H]1CN(C)C(=O)Nc1ccc(C(F)(F)F)cc1 returned A1 apoptosis 2 1, INS-1E rescue -30 and T cruzi intra 46.
`C[C@@H]1CN([C@H](C)CO)C(=O)c2cccc(NC(=O)Nc3cccc4ccccc34)c2O[C@@H]1CN(C)CC1CCCCC1` gave A1 apoptosis 2 -1, INS-1E rescue -50 and T cruzi intra 11.
Screening COCCOC(=O)N1C(=O)[C@@]2(c3ccccc31)[C@H](C(=O)NC[C@H](O)c1ccccc1)[C@H]1C(=O)O[C@H](c3ccccc3)[C@H](c3ccccc3)N1[C@@H]2c1ccc(O)cc1 returned A1 apoptosis 2 0.
C[C@H](CO)N1C[C@H](C)[C@H](CN(C)S(=O)(=O)c2cccc(F)c2)Oc2ncc(-c3cccc(C(F)(F)F)c3)cc2C1=O was read as T cruzi intra 59*.
Screening C[C@@H]1CN([C@@H](C)CO)C(=O)c2cccc(NS(=O)(=O)c3ccc(F)cc3)c2O[C@@H]1CN(C)Cc1ccccc1 returned INS-1E rescue -1 and T cruzi intra -17.
CC(C)NC(=O)Nc1ccc2c(c1)C(=O)N([C@@H](C)CO)C[C@H](C)[C@@H](CN(C)CC1CC1)OCCCC[C@H](C)O2 was read as A1 apoptosis 2 -1.
For CC(C)NC(=O)Nc1ccc2c(c1)CC(=O)N([C@@H](C)CO)C[C@@H](C)[C@H](CN(C)Cc1ccccc1)O2 the results were A1 apoptosis 2 0.
For COc1ccc(NC(=O)Nc2ccc3c(c2)CC(=O)N([C@H](C)CO)C[C@H](C)[C@H](CN(C)Cc2ccc(C(=O)Nc4ccccc4N)cc2)O3)cc1 the results were INS-1E rescue 45 and T cruzi intra inconclusive.
Screening C[C@@H]1CN([C@H](C)CO)C(=O)c2cccc(NC(=O)c3cnccn3)c2O[C@@H]1CN(C)S(C)(=O)=O returned INS-1E rescue 3 and T cruzi intra -19.
`COc1ccc(NC(=O)N(C)C[C@@H]2Oc3ccc(NS(=O)(=O)c4ccc(Cl)cc4)cc3CC(=O)N([C@@H](C)CO)C[C@@H]2C)cc1` gave INS-1E rescue -2 and T cruzi intra -7.
CNC[C@@H]1OCCCC[C@H](C)Oc2ccc(NC(=O)NC3CCCCC3)cc2C(=O)N([C@@H](C)CO)C[C@@H]1C was read as A1 apoptosis 2 0.
`C[C@@H]1CN([C@H](C)CO)C(=O)c2cccc(NC(=O)Nc3ccc(F)cc3)c2O[C@H]1CN(C)Cc1ccc(C(=O)Nc2ccccc2N)cc1` gave A1 apoptosis 2 1, INS-1E rescue 7 and T cruzi intra 78*.
For Cc1ccc(S(=O)(=O)N(C)C[C@@H]2Oc3ccc(NS(=O)(=O)c4ccc(Cl)cc4)cc3CC(=O)N([C@H](C)CO)C[C@H]2C)cc1 the results were INS-1E rescue 1 and T cruzi intra -9.
`COc1ccc(CN(C)C[C@@H]2Oc3ccc(NC(=O)Nc4ccc(C(F)(F)F)cc4)cc3CC(=O)N([C@H](C)CO)C[C@@H]2C)cc1` gave A1 apoptosis 2 -1 and INS-1E rescue -89.
C[C@@H]1CN([C@@H](C)CO)C(=O)c2cccc(NC(=O)C3CC3)c2O[C@H]1CN(C)Cc1ccc(C(=O)Nc2ccccc2N)cc1 was read as A1 apoptosis 2 0, INS-1E rescue -10 and T cruzi intra 38.
For C[C@H](CO)N1C[C@H](C)[C@H](CN(C)S(=O)(=O)c2ccccc2)Oc2ncc(C#Cc3ccc(F)cc3)cc2C1=O the results were A1 apoptosis 2 0 and T cruzi intra 52.
